# Reference: ChEMBL document CHEMBL1123519, “Chemically stable homocinnamyl analogues of the leukotrienes: synthesis and preliminary biological evaluation” (J Med Chem, 1986)
# Activity calls are given as the source filed them. The rule behind the calls is not given here.
# What was measured:
# Cavia porcellus [1] = species: Cavia porcellus; assay: Compound was evaluated for its activity in vitro with use of isolated guinea pig tracheal spiral strips in the presence of L-cysteine (3 mM); assay type: functional; conditions: Trachea
# Procedure, shortened: (§1)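 Guinea pig tracheal strips held at 2 g resting tension and stabilized 60 min, with bath fluid changed every 15 min. Contraction to carbachol 30 μM, wash, then restabilized 60 min. Cumulative agonist concentration-response curves were run, with responses expressed as % of carbachol maximum. L-cysteine 3 mM or L-serine borate 45 mM was preincubated 30 min. EC50 was derived by linear regression, and significance by paired t test (p<0.05).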
# Cavia porcellus [2] = species: Cavia porcellus; assay: Compound was tested for inhibition of LTE4 (8 nM)-induced contraction of isolated guinea pig trachea at 10 mM concentration.; assay type: functional; conditions: in the assay text read “10 µM” for “10 mM”
# Procedure, shortened: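 Isolated guinea pig trachea contracted with LTE4 8 nM. Analogue present in the bath, and inhibition of the LTE4 contraction expressed as percent.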
# Cavia porcellus [3] = species: Cavia porcellus; assay: Compound was evaluated for its activity in vitro with use of isolated guinea pig tracheal spiral strips in the presence (control ); assay type: functional; conditions: Trachea; procedure, shortened: as §1
# Cavia porcellus [4] = species: Cavia porcellus; assay: Compound was evaluated for its activity in vitro with use of isolated guinea pig tracheal spiral strips in the presence of L-serine borate (45 mM); assay type: functional; conditions: Trachea; procedure, shortened: as §1
# Cavia porcellus [5] = species: Cavia porcellus; assay: Compound was tested for FPL-55712 sensitivity in the absence of metabolic inhibitors; Yes; assay type: functional, organism-based
# Procedure, shortened: (§2)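 Guinea pig tracheal strips at 2 g resting tension, stabilized 60 min, carbachol (30 μM) reference contraction, restabilized 60 min. FPL-55712 10 μM was preincubated 30 min before cumulative agonist curves, without metabolic inhibitors. EC50 values were compared with and without antagonist by Student's paired t test (p<0.05). Kb was obtained by the Furchgott method.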
# Cavia porcellus [6] = species: Cavia porcellus; assay: Compound was evaluated for its activity in vitro with use of isolated guinea pig tracheal spiral strips in the presence (control ); Not active; assay type: functional, Trachea; procedure, shortened: as §1
# Cavia porcellus [7] = species: Cavia porcellus; assay: Compound was tested for FPL-55712 sensitivity in the absence of metabolic inhibitors; No sensitivity.; assay type: functional, organism-based; procedure, shortened: as §2
SMILES,EC50 (Cavia porcellus [3]) [nM],EC50 (Cavia porcellus [4]) [nM],also measured
CCCCCCCc1ccccc1C/C=C/[C@H](SC[C@H](N)C(=O)NCC(=O)O)[C@H](O)CCCC(=O)O,,,EC50 (Cavia porcellus [1]): 1870 nM
CCCCCCCc1ccccc1C/C=C/[C@H](SCC(N)C(=O)O)[C@H](O)CCCC(=O)O (some centres not stated),,,Inhibition (Cavia porcellus [2]): 28%
CCCCC/C=C\C\C=C/C=C/C=C/[C@@H](SC[C@H](N)C(=O)NCC(=O)O)[C@@H](O)CCCC(=O)O [LEUKOTRIENE D4],3.92,,EC50 (Cavia porcellus [1]): 0.513 nM
CCCCC/C=C/c1ccc(C/C=C/[C@H](SCC(NC(=O)CCC(N)C(=O)O)C(=O)NCC(=O)O)[C@H](O)CCCC(=O)O)cc1 (some centres not stated),3820,451,
CCCCCCCc1cccc(C/C=C/[C@H](SCC(NC(=O)CCC(N)C(=O)O)C(=O)NCC(=O)O)[C@H](O)CCCC(=O)O)c1 (some centres not stated),1360,447,
CCCCC/C=C/c1cccc(C/C=C/[C@H](SC[C@H](N)C(=O)NCC(=O)O)[C@H](O)CCCC(=O)O)c1,13000,,
CCCCCCOc1ccc(C/C=C/[C@H](SC[C@H](N)C(=O)NCC(=O)O)[C@H](O)CCCC(=O)O)cc1,9100,,Sensitivity (Cavia porcellus [5]): Active
CCCCCCCc1ccc(C/C=C/[C@H](SCC(N)C(=O)O)[C@H](O)CCCC(=O)O)cc1 (some centres not stated),1700,,
CCCCCCOc1ccccc1C/C=C/[C@H](SC[C@H](N)C(=O)NCC(=O)O)[C@H](O)CCCC(=O)O,,,EC50 (Cavia porcellus [6]): Not Active; Inhibition (Cavia porcellus [2]): 18%
CCCCCCCc1ccc(C/C=C\[C@@H](SC[C@H](N)C(=O)NCC(=O)O)[C@@H](O)CCCC(=O)O)cc1,2680,,EC50 (Cavia porcellus [1]): 251 nM
CCCCCCCc1cccc(C/C=C/[C@H](SCC(N)C(=O)O)[C@H](O)CCCC(=O)O)c1 (some centres not stated),4830,,
CCCCCCOc1ccc(C/C=C/[C@H](SCC(NC(=O)CCC(N)C(=O)O)C(=O)NCC(=O)O)[C@H](O)CCCC(=O)O)cc1 (some centres not stated),1280,256,Sensitivity (Cavia porcellus [7]): No sensitivity
CCCCCCCc1ccc(C/C=C/[C@H](SCC(NC(=O)CCC(N)C(=O)O)C(=O)NCC(=O)O)[C@H](O)CCCC(=O)O)cc1 (some centres not stated),574,74.5,
CCCCCCOc1cccc(C/C=C/[C@H](SC[C@H](N)C(=O)NCC(=O)O)[C@H](O)CCCC(=O)O)c1,,,EC50 (Cavia porcellus [6]): Not Active; Inhibition (Cavia porcellus [2]): 24%
CCCCCCCc1cccc(C/C=C/[C@H](SC[C@H](N)C(=O)NCC(=O)O)[C@H](O)CCCC(=O)O)c1,,,EC50 (Cavia porcellus [1]): 4770 nM
CCCCCCCc1ccccc1C/C=C/[C@H](SCC(NC(=O)CCC(N)C(=O)O)C(=O)NCC(=O)O)[C@H](O)CCCC(=O)O (some centres not stated),18600,18400,
